Bioassay records as filed in PubChem.
Neddylation inh: inhibitors of cullin neddylation, primary screen, biochemical, TR-FRET, uHTS, NAE and Ubc12 | calls only at 25 µM | NEDD8-conjugating enzyme Ubc12 (Homo sapiens) + NEDD8-activating enzyme E1 regulatory … | actives 0.58% (n = 360,000) | AID 651699, 2012; in the data active means inhibition above about 36%
UBC13 inh: UBC13 polyubiquitin chain formation inhibitors, primary screen, biochemical, TR-FRET, uHTS. actives 0.47% (n = 330,000). inhibition, % at 20 µM. Ubiquitin-conjugating enzyme E2 N (Homo sapiens), P61088. AID 485273, 2010; in the data active means inhibition above about 45%, passing the limit was not always enough
DNA FID counter: compounds displacing fluorescent DNA intercalator, primary screen, artefact control for HCV NS3 helicase inhibitor project, biochemical, FID fluorescence; inhibition, % at 7.9 µM; DNA fluorescent intercalator displacement; actives 0.17% (n = 290,000); in the data active means inhibition above about 37%;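 further: higher means more ethidium bromide displaced from hairpin DNA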
RAD54 branch: inhibitors of human RAD54 branch migration, primary screen, biochemical, fluorescence, single point | DNA repair and recombination protein RAD54-like (Homo sapiens), Q92698 | RAD54 Holliday junction branch migration, FAM/BHQ fluorescence | inhibition, % at 10.4 µM | actives 0.14% (n = 360,000) | AID 602329, 2012;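 active means mean normalized replicate activity at least 40 and at least half of replicates scoring 40 or more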;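 further: inhibitors cause a drop in the FAM fluorescence signal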
RAD52 anneal inh: RAD52 DNA annealing inhibitors, primary screen, biochemical, FRET, single point, set 2 | DNA repair protein RAD52 homolog (Homo sapiens), P43351 | recombinant RAD52 DNA annealing, FRET fluorescence | inhibition, % at 18.7 µM | actives 0.46% (n = 360,000);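 active means every replicate showing at least 50% inhibition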
Target sequence (P43351 whole entry, looked up): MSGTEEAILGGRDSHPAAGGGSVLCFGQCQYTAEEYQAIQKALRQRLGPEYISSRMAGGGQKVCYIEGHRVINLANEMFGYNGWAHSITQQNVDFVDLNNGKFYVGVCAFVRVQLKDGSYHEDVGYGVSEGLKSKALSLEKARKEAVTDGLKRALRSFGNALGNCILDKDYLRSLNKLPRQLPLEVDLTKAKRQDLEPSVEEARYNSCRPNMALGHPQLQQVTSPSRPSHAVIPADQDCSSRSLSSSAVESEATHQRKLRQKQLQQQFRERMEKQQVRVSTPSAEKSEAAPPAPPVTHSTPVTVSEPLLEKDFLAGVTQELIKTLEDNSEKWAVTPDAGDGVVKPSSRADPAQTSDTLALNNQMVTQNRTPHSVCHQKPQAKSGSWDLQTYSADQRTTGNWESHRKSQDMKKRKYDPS
Apaf-1 inh: inhibitors of human Apaf-1 apoptosome, primary screen, biochemical, DEVD-Rh110 fluorescence, uHTS; Apoptotic protease-activating factor 1 (Homo sapiens), O14727; reconstituted apoptosome caspase-3 activity; inhibition, % at 20 µM; actives 0.71% (n = 330,000); AID 489030, 2010; active means inhibition of at least 40% at 20 µM
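System: Apoptosome proteins | Medium: Hepes pH 7.5 with detergent and BSA | Also added: Cytochrome c trigger plus (Z-DEVD)2-Rh110 caspase-3 substrate | Incubation: 30 min compound preincubation, 50 min activation, room temperature | Detection: Rhodamine 110 fluorescence at Ex 480/Em 540 nm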
Large screens that a line does not name were inactive; ! = not active in a repeat. An excerpt weighted towards active compounds, which were near 1.6% of everything screened.

COc1ccccc1-c1cc(C(=O)NCCN2CCOCC2)no1	none (no result: RAD52 anneal inh)
CC(=O)OCC1O[C@@H](O[C@@H]2C[C@H]3C(C)(C)[C@H](OC(C)=O)CC[C@]3(C)[C@H]3CC[C@]45C[C@]4(CC[C@H]5[C@@H](C)C[C@@H](O)[C@H](O)C(C)(C)O)[C@@]32C)[C@H](O)[C@@H](O)[C@@H]1O (stereo not given in full)	UBC13 inh 93 (no result: Neddylation inh, RAD54 branch, RAD52 anneal inh)
CC(C)=CCC[C@](C)(O[C@@H]1O[C@H](CO[C@@H]2O[C@H](CO)[C@@H](O)[C@H](O)[C@H]2O)[C@@H](O)[C@H](O)[C@H]1O)C1CC[C@]2(C)C1C(=O)CC1[C@@]3(C)CC[C@H](O[C@H]4O[C@@H](CO)[C@H](O)[C@@H](O)[C@@H]4O)C(C)(C)C3CC[C@]12C (stereo not given in full)	none (no result: DNA FID counter)
COc1cccc(-c2ccc(C3[C@H]4CNC[C@@H]3N4S(=O)(=O)c3cccc(Cl)c3)cc2)c1 (stereo not given in full)	RAD52 anneal inh 53 (no result: Neddylation inh, UBC13 inh, DNA FID counter, RAD54 branch, Apaf-1 inh)
Cc1cc(Nc2ccccc2C(=O)O)n2ncnc2n1	Neddylation inh active (not shown: UBC13 inh, DNA FID counter, Apaf-1 inh)
CN1CCN(C(=O)c2ccc3nc(-c4ccccc4)c(-c4ccccc4)nc3c2)CC1	Neddylation inh active (not shown: RAD54 branch)
COc1ccc(-c2ccc(C3[C@H]4CNC[C@@H]3N4C(=O)Nc3cccc(OC)c3)cc2)cc1 (stereo not given in full)	RAD52 anneal inh 67! (no result: Neddylation inh, UBC13 inh, DNA FID counter, RAD54 branch, Apaf-1 inh)
CCCC#Cc1cnc2c(c1)C(=O)N([C@H](C)CO)C[C@@H](C)[C@H](CN(C)C(=O)c1cccnc1)O2	none (no result: Neddylation inh, UBC13 inh, DNA FID counter, Apaf-1 inh)
CC(C)NC(=O)N1CC2(C1)[C@@H](c1ccccc1)[C@@H](CO)N2C(=O)C1CCCC1	none (no result: Neddylation inh, UBC13 inh, DNA FID counter, RAD54 branch, Apaf-1 inh)
Cc1noc(C)c1S(=O)(=O)Nc1ccc2c(c1)C(=O)N([C@H](C)CO)C[C@H](C)[C@H](CN(C)S(=O)(=O)c1ccc(F)cc1)OCCCC[C@@H](C)O2	RAD52 anneal inh 81 (no result: Neddylation inh, UBC13 inh, DNA FID counter, Apaf-1 inh)
CCOC(CCNC(=O)CCC(=O)Nc1ccc2nc(N3CCN(C)CC3)cc(C)c2c1)OCC	none
COc1ccc(F)c(CN2CCC(CO)(Cc3cccc(C(F)(F)F)c3)CC2)c1	DNA FID counter 39
CN(C)CCCNC(=O)/C(=C\c1ccc(-c2cccc([N+](=O)[O-])c2)o1)NC(=O)c1ccccc1	DNA FID counter 44 (no result: RAD54 branch)
Cc1c(C=O)c(Cl)n(C)c(=O)c1C#N	Apaf-1 inh 97 (no result: RAD54 branch)
COCC(=O)Nc1ccc2c(c1)[C@@H]1C[C@@H](CC(=O)NCc3ccc(-c4ccccc4)cc3)O[C@@H](CO)[C@@H]1O2	none (no result: Neddylation inh, UBC13 inh, DNA FID counter, Apaf-1 inh)
CCC(=O)N1CC2(C1)[C@H](c1ccccc1)[C@H](CO)N2C(=O)c1cccnc1	none (no result: Neddylation inh, UBC13 inh, DNA FID counter, RAD54 branch, Apaf-1 inh)
CCOc1cc(/C=C2\C(=O)N(c3ccc(C(N)=O)cc3)N=C2C)ccc1OC(=O)c1cccs1	Apaf-1 inh 93 (no result: RAD52 anneal inh)
CCNC(=O)C[C@H]1CC[C@H]2[C@H](COc3ccc(NC(=O)Nc4cccc(C)c4)cc3C(=O)N2C)O1	none (no result: Neddylation inh, UBC13 inh, DNA FID counter, Apaf-1 inh)
COc1ccc(NC(=O)Nc2cccc3c2O[C@H](CN(C)CC2CCCCC2)[C@H](C)CN([C@@H](C)CO)C3=O)cc1	none (no result: Neddylation inh, UBC13 inh, DNA FID counter, Apaf-1 inh)
Cc1ccc(C(=O)N/C(=C\c2cn(C)c3ccccc23)C(=O)NCCCN2CCOCC2)cc1	none (no result: RAD54 branch)
O=C(N/N=C/c1cn(-c2ccccc2)nc1-c1cccs1)c1ccncc1	Neddylation inh active (not shown: RAD54 branch, RAD52 anneal inh)
CN(C)CCCN(C(=O)c1ccc(S(=O)(=O)N(C)C)cc1)c1nc2cc3c(cc2s1)OCO3	none
COc1cc(C(=O)Nc2ccc3nc(N4CCN(C)CC4)cc(C)c3c2)cc(OC)c1OC	RAD52 anneal inh 56
Cc1noc(C)c1S(=O)(=O)Nc1ccc2c(c1)C(=O)N([C@H](C)CO)C[C@H](C)[C@@H](CN(C)S(=O)(=O)c1ccc(F)cc1)OCCCC[C@H](C)O2	RAD52 anneal inh 82 (no result: Neddylation inh, UBC13 inh, DNA FID counter, Apaf-1 inh)
c1ccc(C[n+]2cccc3c4ccccc4ccc32)cc1	Neddylation inh active (not shown: RAD52 anneal inh)
COC(=O)C1=C(C)NC2=C(C(=O)CCC2)C1c1ccc(-c2ccsc2C(=O)OC)o1 (stereo not given)	Neddylation inh active (not shown: RAD54 branch)
C[C@H](CO)N1C[C@H](C)[C@H](CN(C)C(=O)c2ccccc2)OCCCC[C@H](C)Oc2ccc(NC(=O)C3CCCCC3)cc2C1=O	none (no result: Neddylation inh, UBC13 inh, DNA FID counter, Apaf-1 inh)
CCCCn1c2nc3ccccc3nc2c2c(=O)n(CCC)cnc21	none (not shown: Neddylation inh, RAD52 anneal inh)
CCCNC(=O)Nc1ccc2c(c1)C(=O)N(C)C[C@H](OC)[C@H](C)CN(C(=O)CC)[C@H](C)CO2	none (no result: Neddylation inh, UBC13 inh, DNA FID counter, RAD52 anneal inh, Apaf-1 inh)
